Experimental data gathered from unrelated publications.
Cell line: HL-60
Observed: cell growth or viability

O=C(CSc1nc2ccccc2s1)N/N=C/c1ccc(OCC(=O)Nc2cccc([N+](=O)[O-])c2)cc1 — IC50 (MTS; 72 h): > 100 µM
O=c1cc(OCc2cc(-c3ccc(C(F)(F)F)cc3)no2)c2ccccc2o1 — IC50 (MTS; 72 h): > 100 µM
COc1ccc(Nc2ncnc3c2ncn3Cc2ccc(C(=O)NO)cc2)cc1 — IC50 (MTT; 72 h): 1.98 µM
O=C(CSc1nc2ccccc2s1)N/N=C/c1ccc(OCC(=O)Nc2ccc(Br)cc2)cc1 — IC50 (MTS; 72 h): > 100 µM
O=C(NO)c1ccc(Cn2cnc3c(Nc4cccc([N+](=O)[O-])c4)ncnc32)cc1 — IC50 (MTT; 72 h): 1.86 µM
c1ccc(-c2cc(CNc3cccc4cccnc34)on2)nc1 — IC50 (MTS; 72 h): 64.8 µM
O=C(NO)c1ccc(Cn2cnc3c(Nc4ccc(F)c(Cl)c4)ncnc32)cc1 — IC50 (MTT; 72 h): 2.55 µM
O=c1cc(OCc2cc(-c3ccccc3)no2)c2ccccc2o1 — IC50 (MTS; 72 h): > 100 µM
C=C1C[C@@]23CC[C@H]4[C@@](C)(CCC[C@@]4(C)C(=O)O)[C@@H]2CC[C@@H]1C3 — IC50 (XTT; 75 h): 155 µM
O=C(CSc1nc2ccccc2s1)N/N=C/c1ccc(OCC(=O)Nc2ccc([N+](=O)[O-])cc2)cc1 — IC50 (MTS; 72 h): 16.1 µM
O=C(NO)c1ccc(Cn2cnc3c(Nc4ccc(Br)cc4F)ncnc32)cc1 — IC50 (MTT; 72 h): 5.98 µM
CN1CCc2c(c3ccccc3n2Cc2ccc(C(=O)NO)cc2)C1 — IC50 (CCK-8; 48 h): 8.87 µM
